Only some compounds are listed: those with a hit (about 3.5% of all), similar ones and a draw of the others.
esBAF inh: blocks esBAF chromatin remodeling in mouse ES cells | Bmi1-luciferase knock-in reporter, 24 h; 100% = twice the neutral-well signal | AID 602393 | hit rate 2% among 350,000 | reporter increase, % at 12.5 µM; in the data active = activation above about 40%;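 note: a rise in the Bmi1 reporter signal indicates esBAF inhibition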
Cneo AK release: causes C. neoformans cell lysis; adenylate kinase release luminescence, 4 h; normalised: neutral wells 0, clomiphene wells 100; hit rate 0.2% among 360,000; lysis activity, % at 15 µM;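 active = mean lysis activity across replicates of at least 80%, whatever share of replicates individually reach that level; inactive = mean lysis activity below 80%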
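Material – log-phase Cryptococcus neoformans yeast cells · Input – 5 × 10^6 yeast cells/mL · Medium – fresh YPD growth medium · Doses – single compound concentration per well · Timing – static 4 h at 37 °C with compound, 1 h detection · Detection – adenylate kinase release luminescence · Read-out – signal increase indicating cell lysis · Control set – Clomiphene as positive lysis control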
Env fusion inh: HIV envelope-mediated fusion inhibition. HeLa-JRFL Env/CEM21 cell fusion, luciferase. hit rate 1.1% among 360,000. inhibition, % at 12.3 µM;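 active = mean replicate inhibition score of at least 50 and every replicate individually at or above 50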
ERAP1 HTS inh: inhibitors of human ERAP1 aminopeptidase; inhibition, % at 10.7 µM; hit rate 0.15% among 340,000; recombinant ERAP1, Leu-AMC fluorescence, 60 min; AID 652197;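 active = mean replicate inhibition of at least 30%, or all replicates individually reaching that 30% level; inactive = mean below 30% and not every replicate reaching it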
MITF act: increases MITF-driven TRPM1 promoter luciferase signal; SK-MEL-5 TRPM1-promoter luciferase, 24 h; % of positive control, neutral wells = 0; activation, % at 12.5 µM; hit rate 0.75% among 300,000; AID 588334;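 active = mean activation of at least 80% with every replicate also reaching 80%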
Wnt bcat act: Wnt/beta-catenin pathway activation | Wnt/beta-catenin reporter cell assay, activator, plate reader | activation, % at 9.35 µM | hit rate 1.2% among 300,000; in the data active = activation above about 30%, passing the limit was not always enough
A number is an active result; n = inactive; u = inconclusive; x = no result shown; [ ] = dose if it differs, or a comment.

SMILES	esBAF inh	Cneo AK release	Env fusion inh	ERAP1 HTS inh	MITF act	Wnt bcat act
CN1C(=O)c2cc(NC(=O)c3ccc(F)cc3)ccc2OC[C@H]2O[C@@H](CC(=O)NCC3CCCCC3)CC[C@H]21	n	n	n	n	x	x
COc1ccccc1-c1ccc([C@H]2[C@@H](CO)N(C(=O)NC3CCCC3)[C@H]2C#N)cc1	x	x	n	n	x	x
O=C(Nc1ccc2c(c1)OCO2)N[C@H]1CC[C@H](CC(=O)N2CCN(c3ccccc3)CC2)O[C@@H]1CO	n	n	n	n	x	x
Cc1ccc(CSCCNC(=O)c2ccc(Cl)c(S(=O)(=O)N3CCOCC3)c2)cc1	n	n	84.8	x	n	n
C[C@@H]1CCCCO[C@H](CN(C)C(=O)c2ccncc2)[C@H](C)CN([C@H](C)CO)C(=O)c2cc(NC(=O)CCC(F)(F)F)ccc2O1	n	82	n	x	x	x
Cc1c(Cl)ccc2sc(NC(=O)c3ccco3)nc12	64.1	n	n	n	x	u
Cc1cc(-c2nc3cccnc3s2)ccc1NS(=O)(=O)c1ccc2c(c1)OCCO2	n	n	n	n	x	n
C[C@H](CO)N1C[C@H](C)[C@@H](CN(C)S(=O)(=O)c2ccc(F)cc2)Oc2ccc(NS(=O)(=O)c3cn(C)cn3)cc2CC1=O	n	x	64.1[16.7 µM]	n	x	x
CC(/C=C/c1ccccc1)=N\NC(N)=S	50	n	n	x	x	n
COc1ccc(CNC(=O)C[C@H]2CC[C@H](NC(=O)Nc3ccc4c(c3)OCO4)[C@@H](CO)O2)cc1	n	n	n	n	x	x
C[C@H](CO)N1C[C@H](C)[C@H](CN(C)Cc2ccc(-c3ccccc3)cc2)Oc2c(NS(=O)(=O)c3ccc(Cl)cc3)cccc2C1=O	n	n	n	n	x	x
